Assay results from ChEMBL document CHEMBL2346503, “Synthesis and evaluation of novel (18)F-labeled spirocyclic piperidine derivatives as σ1 receptor ligands for positron emission tomography imaging” (J Med Chem, 2013).

Legend:
[1] = Ratio of drug uptake from ICR mouse brain to blood after 30 mins; assay type: ADME, tissue-based; conditions: brain and blood
[2] = test system: Intestine; assay: Biodistribution in ICR mouse intestine assessed per organ at 370 kBq, iv after 60 mins by gamma-counting analysis; assay type: ADME, organism-based; conditions: in vivo, 1 h
In short: (§1)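 Male ICR mice (n = 5) got 370 kBq iv in 0.1 mL saline and were decapitated at 2, 30, 60 or 120 min. Whole intestine was γ-counted and expressed as percent injected dose per organ, decay-corrected, mean ± SD.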

[3] = test system: Heart; assay: Biodistribution in ICR mouse heart at 370 kBq, iv after 60 mins by gamma-counting analysis; assay type: ADME, organism-based; conditions: in vivo, 1 h
In short: (§2)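 Male ICR mice (n = 5 per group) got 370 kBq tracer in 0.1 mL saline by iv injection. They were decapitated at 2, 30, 60 or 120 min, and organs were weighed and γ-counted. %ID/g was found against diluted aliquots of the injected dose, decay-corrected, and given as mean ± SD.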

[4] = test system: Brain; assay: Biodistribution in ICR mouse brain at 370 kBq, iv after 60 mins by gamma-counting analysis; assay type: ADME, organism-based; conditions: in vivo, 1 h; in short: as §2
[5] = test system: Muscle tissue; assay: Biodistribution in ICR mouse muscle at 370 kBq, iv after 30 mins by gamma-counting analysis; assay type: ADME, organism-based; conditions: in vivo, 0.5 h
In short: (§3)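 Male ICR mice, n = 5 per time point, given the radiotracer in saline (370 kBq, 0.1 mL) by intravenous injection. Killed by decapitation at 2, 30, 60 or 120 min. Organs were excised, weighed and gamma-counted with decay correction. Uptake is expressed as % injected dose per gram of wet tissue against diluted standards of the injected material; stomach and intestine are expressed as % injected dose per organ. Mean ± SD.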

[6] = test system: Muscle tissue; assay: Biodistribution in ICR mouse muscle at 370 kBq, iv after 60 mins by gamma-counting analysis; assay type: ADME, organism-based; conditions: in vivo, 1 h; in short: as §3
[7] = test system: Lung; assay: Biodistribution in ICR mouse lung at 370 kBq, iv after 120 mins by gamma-counting analysis; assay type: ADME, organism-based; conditions: in vivo, 2 h; in short: as §2
[8] = test system: Muscle tissue; assay: Biodistribution in ICR mouse muscle at 370 kBq, iv after 60 mins by gamma-counting analysis in presence of haloperidol relative to control; assay type: ADME, organism-based; conditions: in vivo, 1 h
In short: (§4)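 Male ICR mice, n = 5 per group, received saline (0.1 mL) or haloperidol (0.1 mL, 1.0 mg/kg) via tail vein 5 min before the radiotracer (370 kBq, 0.1 mL, iv). Killed by decapitation at 60 min. Tissues were excised, weighed and gamma-counted. Values are % ID/g (stomach as % ID/organ) and percent change versus saline controls, compared by two-tailed independent Student's t test, p ≤ 0.05.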

[9] = test system: Lung; assay: Biodistribution in ICR mouse lung at 370 kBq, iv after 60 mins by gamma-counting analysis in presence of haloperidol relative to control; assay type: ADME, organism-based; conditions: in vivo, 1 h; in short: as §4
[10] = test system: Stomach; assay: Biodistribution in ICR mouse stomach assessed per organ at 370 kBq, iv after 30 mins by gamma-counting analysis; assay type: ADME, organism-based; conditions: in vivo, 0.5 h; in short: as §3
[11] = test system: Bone; assay: Biodistribution in ICR mouse bone at 370 kBq, iv after 60 mins by gamma-counting analysis in presence of haloperidol relative to control; assay type: ADME, organism-based, Bone element; conditions: in vivo, 1 h
In short: (§5)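 Male ICR mice (n = 5) got saline or haloperidol (0.1 mL, 1.0 mg/kg) via tail vein 5 min before 370 kBq tracer iv. Tissues were taken 60 min later and γ-counted as %ID/g (intestine as %ID/organ). Control and blocked groups were compared by two-tailed independent Student's t test, p ≤ 0.05.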

[12] = test system: Bone; assay: Biodistribution in ICR mouse bone at 370 kBq, iv after 2 mins by gamma-counting analysis; assay type: ADME, organism-based, Bone element; conditions: in vivo; in short: as §2
[13] = test system: Liver; assay: Biodistribution in ICR mouse liver at 370 kBq, iv after 120 mins by gamma-counting analysis; assay type: ADME, organism-based; conditions: in vivo, 2 h; in short: as §2
[14] = test system: Blood; assay: Biodistribution in ICR mouse blood at 370 kBq, iv after 60 mins by gamma-counting analysis; assay type: ADME, organism-based; conditions: in vivo, 1 h; in short: as §2
[15] = Ratio of drug uptake from ICR mouse brain to blood after 120 mins; assay type: ADME, tissue-based; conditions: brain and blood
[16] = test system: Blood; assay: Biodistribution in ICR mouse blood at 370 kBq, iv after 30 mins by gamma-counting analysis; assay type: ADME, organism-based; conditions: in vivo, 0.5 h; in short: as §2
[17] = test system: Liver; assay: Biodistribution in ICR mouse liver at 370 kBq, iv after 30 mins by gamma-counting analysis; assay type: ADME, organism-based; conditions: in vivo, 0.5 h; in short: as §2
[18] = test system: Intestine; assay: Biodistribution in ICR mouse intestine assessed per organ at 370 kBq, iv after 120 mins by gamma-counting analysis; assay type: ADME, organism-based; conditions: in vivo, 2 h; in short: as §1
[19] = test system: Brain; assay: Biodistribution in ICR mouse brain at 370 kBq, iv after 120 mins by gamma-counting analysis; assay type: ADME, organism-based; conditions: in vivo, 2 h; in short: as §2
[20] = test system: Lung; assay: Biodistribution in ICR mouse lung at 370 kBq, iv after 30 mins by gamma-counting analysis; assay type: ADME, organism-based; conditions: in vivo, 0.5 h; in short: as §2
[21] = test system: Kidney; assay: Biodistribution in ICR mouse kidney at 370 kBq, iv after 120 mins by gamma-counting analysis; assay type: ADME, organism-based; conditions: in vivo, 2 h; in short: as §2
[22] = test system: Liver; assay: Biodistribution in ICR mouse liver at 370 kBq, iv after 60 mins by gamma-counting analysis in presence of haloperidol relative to control; assay type: ADME, organism-based; conditions: in vivo, 1 h; in short: as §5
[23] = test system: Lung; assay: Biodistribution in ICR mouse lung at 370 kBq, iv after 60 mins by gamma-counting analysis; assay type: ADME, organism-based; conditions: in vivo, 1 h; in short: as §3
[24] = test system: Rattus norvegicus; assay: Biodistribution in Sprague-Dawley rat olfactory bulb at 23 MBq, iv after 60 mins by microPET imaging/CT study; assay type: ADME, organism-based; conditions: in vivo, 1 h
In short: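 Sprague-Dawley rats under isoflurane (1.5–2.5%) in oxygen received 23 MBq radiotracer (0.2 mL saline) via tail vein. Blocking animals were pre-injected with haloperidol (0.2 mL, 1 mg/kg) 5 min before the tracer. MicroPET emission was acquired for 30 min starting 60 min post-injection, followed by a 5 min CT scan; images were summed over 60–90 min.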

[25] = test system: Brain; assay: Metabolic stability in ICR mouse brain at 18.5 MBq, iv after 30 mins by HPLC analysis; assay type: ADME, organism-based; conditions: in vivo, 0.5 h
In short: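 Male ICR mice given radiotracer iv (18.5 MBq, 0.2 mL), killed at 30 min. Brain and liver were homogenized in ice-cold PBS (0.01 M, pH 7.4) and extracted with ice-cold MeCN. Supernatants were filtered, concentrated and analysed by radio-HPLC on a C18 column, acetonitrile/water with 0.1% TFA (45:55), 1 mL/min.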

[26] = test system: Cortex; assay: Drug uptake in Sprague-Dawley rat cortex at 12.2 MBq, iv after 60 mins by autoradiography; assay type: ADME, organism-based; conditions: in vivo, 1 h
In short: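 [¹⁸F]-labelled tracer (0.2 mL, 12.2 MBq) given intravenously to conscious Sprague-Dawley rats (n = 3). Each rat was killed by cervical dislocation 60 min after injection. The brain was removed and frozen in liquid nitrogen, and 20 μm coronal sections were cut on a cryostat for ex vivo autoradiography of regional radioactivity.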

[27] = Stability of the compound in mouse plasma at 37 degC up to 4 hrs; assay type: ADME, cell-free
In short: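 The radiotracer (3.7 MBq in 100 μL water) was added to 1 mL of freshly prepared murine plasma and incubated at 37 °C for 4 h. Radiochemical purity was assayed by HPLC at 1, 2 and 4 h.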

[28] = test system: Heart; assay: Biodistribution in ICR mouse heart assessed as reduction in radiotracer uptake at 370 kBq, iv after 60 minutes by gamma-counting analysis in presence of SA4503 relative to control; assay type: ADME, organism-based; parameters: scale not given: the % may be the effect or the level left; conditions: in vivo, 1 h
In short: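 Male ICR mice got saline or SA4503 (0.1 mL; 2, 5, 10 or 2.2 μmol/kg) via tail vein 5 min before 370 kBq tracer (0.1 mL) iv. They were decapitated at 60 min and tissues γ-counted. Percent change was taken against saline controls, with two-tailed Student's t test, p ≤ 0.05.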

Kp at 0.5 h [1] | Drug uptake [2] | Drug uptake [3] | Drug uptake [4] | Drug uptake [5] | Drug uptake [6] | Drug uptake [7] | Drug uptake [8] | Drug uptake [9] | Drug uptake [10] | Drug uptake [11] | Drug uptake [12] | Drug uptake [13] | Drug uptake [14] | Kp at 2 h [15] | Drug uptake [16] | Drug uptake [17] | Drug uptake [18] | Drug uptake [19] | Drug uptake [20] | Compound | further results
1.8 | 4.68 %ID | 3.43 % ID/g | 4.63 % ID/g | 2.42 % ID/g | 2.64 % ID/g | 3.16 % ID/g | 17% | 6% | 2 %ID | -26% | 3.38 % ID/g | 4.14 % ID/g | 3.35 % ID/g | 1.1 | 2.96 % ID/g | 8.67 % ID/g | 4.04 %ID | 3.91 % ID/g | 4.46 % ID/g | [18F]CCOCCOCCOc1ccc(CN2CCC3(CC2)OCc2ccccc23)cc1 | Drug uptake [21]: 3.96 % ID/g; Drug uptake [22]: -36%; Drug uptake [23]: 3.73 % ID/g
12.9 | 7.81 %ID | 10.74 % ID/g | 9.1 % ID/g | 4.59 % ID/g | 4.41 % ID/g | 16.2 % ID/g | -20% | -76% | 1.09 %ID | 18% | 2.74 % ID/g | 13.6 % ID/g | 0.8 % ID/g | 7.5 | 0.72 % ID/g | 15.3 % ID/g | 7.17 %ID | 8.99 % ID/g | 25.89 % ID/g | [18F]CCOc1ccc(CN2CCC3(CC2)OCc2ccccc23)cc1 | Drug uptake [24]: Active; Stability [25]: Stable; Drug uptake [26]: Active; Drug uptake [21]: 9.55 % ID/g; Drug uptake [22]: -64%; Stability [27]: Stable; Activity [28]: 60%; Drug uptake [23]: 25.21 % ID/g
